The values that follow come from ChEMBL document CHEMBL3763042, “Synthesis, biological evaluation and molecular modeling of a novel series of 7-azaindole based tri-heterocyclic compounds as potent CDK2/Cyclin E inhibitors” (Eur J Med Chem, 2016).

Activity calls are given as the source filed them. The rule behind the calls is not given here.

Experiment [1] deals with Cyclin-dependent kinase 5/CDK5 activator 1 (Homo sapiens, UniProt Q00535). Description: Inhibition of CDK5/p35NCK (unknown origin) using histone H1 as substrate in presence of [gamma-33P]ATP. It counts as protein-complex assay.
Cyclin-dependent kinase 5/CDK5 activator 1, sequence (Q00535 whole entry): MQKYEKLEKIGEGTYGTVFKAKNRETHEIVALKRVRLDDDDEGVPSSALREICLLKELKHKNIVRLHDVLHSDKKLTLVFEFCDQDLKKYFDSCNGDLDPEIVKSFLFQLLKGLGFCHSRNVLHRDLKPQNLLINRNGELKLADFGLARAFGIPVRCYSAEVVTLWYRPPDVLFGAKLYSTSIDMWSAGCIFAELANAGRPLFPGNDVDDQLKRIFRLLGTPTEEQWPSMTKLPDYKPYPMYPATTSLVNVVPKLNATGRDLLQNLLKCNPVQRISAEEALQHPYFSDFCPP
Cyclin-dependent kinase 5/CDK5 activator 1, sequence (Q15078 whole entry, further chain): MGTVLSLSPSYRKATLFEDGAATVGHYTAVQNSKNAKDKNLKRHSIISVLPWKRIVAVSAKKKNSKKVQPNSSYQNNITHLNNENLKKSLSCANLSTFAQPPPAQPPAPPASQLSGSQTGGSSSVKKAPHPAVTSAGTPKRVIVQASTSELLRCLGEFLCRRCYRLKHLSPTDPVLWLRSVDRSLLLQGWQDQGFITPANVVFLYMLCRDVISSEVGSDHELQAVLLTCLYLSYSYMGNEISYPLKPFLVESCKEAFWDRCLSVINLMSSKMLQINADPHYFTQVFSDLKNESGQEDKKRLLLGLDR
Experiment [2] is described as follows: Downregulation of cyclin A1 levels in human G361 cells at 20 to 80 uM after 24 hrs by immunoblotting analysis. Type of experiment: functional, cell-based. Particulars: G-361. Summed up: (§1)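 G361 cells treated 24 h, harvested into Laemmli sample buffer. Proteins separated by SDS-PAGE, electroblotted to nitrocellulose, blocked, probed overnight with specific primary antibodies, then peroxidase-conjugated secondary antibodies. Tubulin served as loading control.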
For orientation: A western blot detects proteins with antibodies after separation by electrophoresis.

Experiment [3] can be described thus: Cell cycle arrest in BrdU pulse labeled human G361 cells assessed as accumulation at sub G1 phase at 20 uM after 24 hrs by propidium iodide staining based flow cytometry (reference value: 0.8%). It counts as functional. Particulars: G-361. A general note: In flow cytometry, cells or beads pass a laser one at a time.
The nature of experiment [4]: Cytotoxicity against human G361 cells assessed as cell viability at 50 uM after 72 hrs by fluorescence microplate reader method. Type of experiment: functional. The settings on record: G-361, 72 h, read-out: Activity.
Experiment [5] can be described thus: Cell cycle arrest in BrdU pulse labeled human G361 cells assessed as accumulation at sub G1 phase at 60 uM after 24 hrs by propidium iodide staining based flow cytometry (reference value: 0.8%). Type of experiment: functional. Particulars: G-361.
Experiment [6] addresses T1, Cyclin-dependent kinase 2/cyclin E1 (Homo sapiens) (UniProt P24864+P24941). Description: Inhibition of CDK2/Cyclin E in human G361 cells assessed as suppression of nucleophosmin phosphorylation at T199 at 50 uM after 4 hrs by immunoblotting analysis. It counts as cell-based. Particulars: G-361. Summed up: (§2)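 G361 cells synchronized with nocodazole (3 ng/mL, 16 h), then treated 4 h. Phosphorylated CDK substrates detected by immunoblotting, with tubulin as equal-loading control.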

Experiment [7] is described as follows: Upregulation of Bid protein level in human G361 cells at 20 to 80 uM after 24 hrs by immunoblotting analysis. Type of experiment: functional, cell-based. Particulars: G-361. Summed up:
as §1

Experiment [8] in a line: Cell cycle arrest in BrdU pulse labeled human G361 cells assessed as accumulation at sub G1 phase at 80 uM after 24 hrs by propidium iodide staining based flow cytometry (reference value: 0.8%). It counts as functional. Particulars: G-361.
The nature of experiment [9]: Downregulation of cyclin B1 levels in human G361 cells at 20 to 80 uM after 24 hrs by immunoblotting analysis. It counts as functional, cell-based. The settings on record: G-361. Summed up:
as §1

In experiment [10] the target is CDK9/cyclin T1 (Homo sapiens, UniProt P50750). Description: Inhibition of CDK9/Cyclin T1 (unknown origin) using (YSPTSPS)2KK peptide as substrate in presence of [gamma-33P]ATP. It counts as protein-complex assay.
CDK9/cyclin T1, sequence (O60563 whole entry): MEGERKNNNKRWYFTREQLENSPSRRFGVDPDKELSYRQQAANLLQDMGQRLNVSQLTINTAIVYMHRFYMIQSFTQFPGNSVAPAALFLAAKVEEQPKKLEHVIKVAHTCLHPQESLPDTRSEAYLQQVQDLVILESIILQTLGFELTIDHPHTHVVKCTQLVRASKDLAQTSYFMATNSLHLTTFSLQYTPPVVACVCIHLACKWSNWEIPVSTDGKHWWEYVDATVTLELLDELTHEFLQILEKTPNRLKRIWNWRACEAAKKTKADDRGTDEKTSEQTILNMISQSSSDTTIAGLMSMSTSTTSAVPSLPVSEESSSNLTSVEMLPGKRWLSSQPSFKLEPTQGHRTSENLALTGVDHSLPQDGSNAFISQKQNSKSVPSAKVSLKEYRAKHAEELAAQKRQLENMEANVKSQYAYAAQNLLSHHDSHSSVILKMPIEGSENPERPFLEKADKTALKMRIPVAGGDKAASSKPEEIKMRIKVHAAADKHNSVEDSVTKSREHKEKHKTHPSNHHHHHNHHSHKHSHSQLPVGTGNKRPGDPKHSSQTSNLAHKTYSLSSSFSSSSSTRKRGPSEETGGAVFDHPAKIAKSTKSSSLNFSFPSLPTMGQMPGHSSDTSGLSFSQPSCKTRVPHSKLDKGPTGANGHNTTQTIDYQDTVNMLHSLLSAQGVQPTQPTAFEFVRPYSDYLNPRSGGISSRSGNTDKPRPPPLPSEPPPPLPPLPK
CDK9/cyclin T1, sequence (P50750 whole entry): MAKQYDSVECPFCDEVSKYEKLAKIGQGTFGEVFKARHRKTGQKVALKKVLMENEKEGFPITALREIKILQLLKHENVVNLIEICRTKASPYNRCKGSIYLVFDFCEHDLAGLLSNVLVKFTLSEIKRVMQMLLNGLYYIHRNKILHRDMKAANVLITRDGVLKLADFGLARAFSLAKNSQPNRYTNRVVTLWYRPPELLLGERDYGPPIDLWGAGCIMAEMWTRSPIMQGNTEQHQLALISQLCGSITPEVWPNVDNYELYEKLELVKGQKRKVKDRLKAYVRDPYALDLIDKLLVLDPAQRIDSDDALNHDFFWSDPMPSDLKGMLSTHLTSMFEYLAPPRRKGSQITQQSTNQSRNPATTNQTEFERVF
Experiment [11] deals with CDK7/Cyclin H/MNAT1 (Homo sapiens, UniProt P50613). The experiment can be described thus: Inhibition of CDK7/Cyclin H/MAT1 (unknown origin) using (YSPTSPS)2KK peptide as substrate in presence of [gamma-33P]ATP. Type of experiment: protein-complex assay.
CDK7/Cyclin H/MNAT1, sequence (P51946 whole entry): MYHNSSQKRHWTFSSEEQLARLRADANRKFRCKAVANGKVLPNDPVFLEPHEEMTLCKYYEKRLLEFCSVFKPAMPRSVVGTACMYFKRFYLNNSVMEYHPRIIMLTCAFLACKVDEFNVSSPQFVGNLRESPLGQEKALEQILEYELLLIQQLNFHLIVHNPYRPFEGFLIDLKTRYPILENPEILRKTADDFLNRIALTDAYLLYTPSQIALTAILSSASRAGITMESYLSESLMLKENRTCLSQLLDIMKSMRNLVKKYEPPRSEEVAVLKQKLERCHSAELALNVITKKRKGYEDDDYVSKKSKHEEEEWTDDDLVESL
CDK7/Cyclin H/MNAT1, sequence (P50613 whole entry): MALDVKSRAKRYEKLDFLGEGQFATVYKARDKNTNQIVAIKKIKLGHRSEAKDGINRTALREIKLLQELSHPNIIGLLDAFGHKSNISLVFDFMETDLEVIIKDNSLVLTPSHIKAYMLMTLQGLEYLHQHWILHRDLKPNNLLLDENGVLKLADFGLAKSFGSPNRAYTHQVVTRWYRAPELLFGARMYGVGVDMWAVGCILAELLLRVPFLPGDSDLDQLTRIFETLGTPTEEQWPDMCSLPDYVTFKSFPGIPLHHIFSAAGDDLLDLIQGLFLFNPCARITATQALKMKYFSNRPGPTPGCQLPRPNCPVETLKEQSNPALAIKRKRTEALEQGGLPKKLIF
CDK7/Cyclin H/MNAT1, sequence (P51948 whole entry, further chain): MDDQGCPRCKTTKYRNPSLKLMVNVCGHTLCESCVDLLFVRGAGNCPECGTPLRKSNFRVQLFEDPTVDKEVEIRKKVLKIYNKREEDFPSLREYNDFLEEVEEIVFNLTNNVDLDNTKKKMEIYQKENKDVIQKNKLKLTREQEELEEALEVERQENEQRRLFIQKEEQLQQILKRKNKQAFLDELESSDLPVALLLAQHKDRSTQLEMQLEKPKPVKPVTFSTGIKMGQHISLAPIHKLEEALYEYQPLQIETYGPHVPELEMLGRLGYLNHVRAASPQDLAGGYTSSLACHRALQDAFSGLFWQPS
The subject of experiment [12] is CCRF-CEM. Description: Cytotoxicity against human CEM cells assessed as cell viability after 72 hrs by fluorescence microplate reader method. Type of experiment: functional, cell-based. Summed up: (§3)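 Cells were exposed to three-fold compound dilutions in triplicate for 72 h. Viability was read after adding Calcein AM, as live-cell fluorescence at 485/538 nm (excitation/emission).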

For experiment [13], the system named is MCF7. Description: Cell cycle arrest in BrdU pulse labeled human MCF7 cells assessed as accumulation at G2/M phase after 24 hrs by propidium iodide staining based flow cytometry. Type of experiment: functional.
For experiment [14], the system named is K562. Description: Cytotoxicity against human K562 cells assessed as cell viability at 50 uM after 72 hrs by fluorescence microplate reader method. The settings on record: K562, 72 h, read-out: Activity. Type of experiment: functional.
A short description of experiment [15]: Downregulation of Mcl-1 protein level in human G361 cells at 20 to 80 uM after 24 hrs by immunoblotting analysis. It counts as functional, cell-based. The settings on record: G-361. Summed up: as §1
Experiment [16] can be described thus: Cell cycle arrest in BrdU pulse labeled human G361 cells assessed as accumulation at sub G1 phase after 24 hrs by propidium iodide staining based flow cytometry. It counts as functional. The settings on record: G-361.
For experiment [17], the target named is T1, Cyclin-dependent kinase 2/cyclin E1 (Homo sapiens). Description: Inhibition of CDK2/Cyclin E in human G361 cells assessed as suppression of PP1alpha phosphorylation at T320 at 50 uM after 4 hrs by immunoblotting analysis. Type of experiment: cell-based. The settings on record: G-361. Summed up: as §2
Experiment [18] relates to MCF7. Description: Cell cycle arrest in BrdU pulse labeled human MCF7 cells assessed as accumulation at G1 phase after 24 hrs by propidium iodide staining based flow cytometry. It counts as functional.
Experiment [19] has as its system MCF7. The experiment can be described thus: Cytotoxicity against human MCF7 cells assessed as cell viability at 50 uM after 72 hrs by fluorescence microplate reader method. Type of experiment: functional. Particulars: MCF7, 72 h, read-out: Activity.
Experiment [20] can be described thus: Cytotoxicity against human G361 cells assessed as cell viability after 72 hrs by fluorescence microplate reader method. Particulars: G-361, 72 h. It counts as functional, cell-based. Summed up:
as §3

The nature of experiment [21]: Cytotoxicity against human HCT116 cells assessed as cell viability after 72 hrs by fluorescence microplate reader method. It counts as functional, cell-based. The settings on record: HCT-116, 72 h. Summed up: as §3
In experiment [22] the target is T1, Cyclin-dependent kinase 2/cyclin E1 (Homo sapiens). The experiment can be described thus: Inhibition of CDK2/Cyclin E in human G361 cells assessed as suppression of RB phosphorylation at S807/811 at 50 uM after 4 hrs by immunoblotting analysis. It counts as cell-based. Particulars: G-361. Summed up: as §2
In experiment [23] the target is Cyclin-dependent kinase 4/cyclin D1 (Homo sapiens, UniProt P11802). Description: Inhibition of CDK4/Cyclin D1 (unknown origin) using RPPTLSPIPHIPR peptide as substrate in presence of [gamma-33P]ATP. It counts as protein-complex assay.
Cyclin-dependent kinase 4/cyclin D1, sequence (P11802 whole entry): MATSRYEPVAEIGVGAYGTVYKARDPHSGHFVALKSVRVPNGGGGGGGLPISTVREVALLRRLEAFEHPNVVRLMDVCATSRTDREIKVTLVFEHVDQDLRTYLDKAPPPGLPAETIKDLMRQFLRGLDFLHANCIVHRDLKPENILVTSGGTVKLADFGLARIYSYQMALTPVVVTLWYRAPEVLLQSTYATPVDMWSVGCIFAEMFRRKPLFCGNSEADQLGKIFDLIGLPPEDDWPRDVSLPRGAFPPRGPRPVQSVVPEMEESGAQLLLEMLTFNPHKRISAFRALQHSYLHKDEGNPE
Cyclin-dependent kinase 4/cyclin D1, sequence (P24385 whole entry, further chain): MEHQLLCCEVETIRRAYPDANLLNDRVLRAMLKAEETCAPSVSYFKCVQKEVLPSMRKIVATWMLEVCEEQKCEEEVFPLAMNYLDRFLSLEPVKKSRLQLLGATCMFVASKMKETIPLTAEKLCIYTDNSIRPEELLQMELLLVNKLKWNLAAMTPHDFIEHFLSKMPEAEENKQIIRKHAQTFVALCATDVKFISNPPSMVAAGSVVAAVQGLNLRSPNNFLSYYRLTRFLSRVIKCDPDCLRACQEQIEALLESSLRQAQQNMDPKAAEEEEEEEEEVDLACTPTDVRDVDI
The nature of experiment [24]: Upregulation of Bak protein level in human G361 cells at 20 to 80 uM after 24 hrs by immunoblotting analysis. Type of experiment: functional, cell-based. The settings on record: G-361. Summed up:
as §1

A short description of experiment [25]: Cell cycle arrest in BrdU pulse labeled human G361 cells assessed as accumulation at G1 phase after 24 hrs by propidium iodide staining based flow cytometry. The settings on record: G-361. Type of experiment: functional.
Experiment [26] deals with Cyclin-dependent kinase 2/cyclin E1 (Homo sapiens, UniProt P24941). The experiment can be described thus: Inhibition of CDK2/Cyclin E (unknown origin) expressed in baculoviral infected insect Sf9 cells using histone H1 as substrate in presence of [gamma-33P]ATP.
The subject of experiment [27] is G-361. The experiment can be described thus: Induction of apoptosis in human G361 cells assessed as activation of caspases-3/7 at 50 uM using Ac-DEVD-AMC as substrate after 6 hrs by fluorescence microplate reader method relative to control. Type of experiment: functional. Summed up: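 G361 cells were seeded at 20,000 cells/well overnight, then treated with compound for 24 h. A 3x caspase-3/7 buffer (HEPES pH 7.4, NaCl, KCl, MgCl2, EGTA, Nonidet P40, CHAPS, sucrose, DTT, PMSF) containing Ac-DEVD-AMC substrate was added, and plates were incubated at 37 °C. Fluorescence at 346/442 nm was read after 6 h and expressed relative to untreated control.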

Experiment [28] can be described thus: Downregulation of Rb levels in human G361 cells after 24 hrs by immunoblotting analysis. Type of experiment: functional, cell-based. Particulars: G-361. Summed up:
as §1

Experiment [29] concerns the target T1, Cyclin-dependent kinase 2/cyclin E1 (Homo sapiens). Description: Inhibition of CDK2/Cyclin E in human G361 cells assessed as suppression of RB phosphorylation at S780 at 50 uM after 4 hrs by immunoblotting analysis. It counts as cell-based. Particulars: G-361. Summed up:
as §2

A short description of experiment [30]: Upregulation of Bax protein level in human G361 cells at 20 to 80 uM after 24 hrs by immunoblotting analysis. Type of experiment: functional, cell-based. The settings on record: G-361. Summed up:
as §1

The subject of experiment [31] is G-361. The experiment can be described thus: Induction of apoptosis in human G361 cells assessed as activation of caspases-3/7 at 20 to 80 uM using Ac-DEVD-AMC as substrate after 24 hrs by fluorimetric analysis. It counts as functional, cell-based. Summed up:
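Lysates cleared at 10 000 g, 30 min, 4 °C, equalized for protein, then incubated 3 h with Ac-DEVD-AMC in 25 mM PIPES, 2 mM EGTA, 2 mM MgCl2, 5 mM DTT, pH 7.3. Fluorescence read at 355/460 nm, normalized to untreated control.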

A short description of experiment [32]: Cell cycle arrest in BrdU pulse labeled human G361 cells assessed as accumulation at G2/M phase after 24 hrs by propidium iodide staining based flow cytometry. Type of experiment: functional. Particulars: G-361.
The subject of experiment [33] is K562. Description: Cytotoxicity against human K562 cells assessed as cell viability after 72 hrs by fluorescence microplate reader method. Type of experiment: functional, cell-based. The settings on record: K562, 72 h. Summed up: as §3
The target of experiment [34] is Cyclin-dependent kinase 1/cyclin B1 (Homo sapiens, UniProt P06493). Description: Inhibition of CDK1/Cyclin B (unknown origin) expressed in baculoviral infected insect Sf9 cells using histone H1 as substrate in presence of [gamma-33P]ATP. It counts as cell-based.
Cyclin-dependent kinase 1/cyclin B1, sequence (P06493 whole entry): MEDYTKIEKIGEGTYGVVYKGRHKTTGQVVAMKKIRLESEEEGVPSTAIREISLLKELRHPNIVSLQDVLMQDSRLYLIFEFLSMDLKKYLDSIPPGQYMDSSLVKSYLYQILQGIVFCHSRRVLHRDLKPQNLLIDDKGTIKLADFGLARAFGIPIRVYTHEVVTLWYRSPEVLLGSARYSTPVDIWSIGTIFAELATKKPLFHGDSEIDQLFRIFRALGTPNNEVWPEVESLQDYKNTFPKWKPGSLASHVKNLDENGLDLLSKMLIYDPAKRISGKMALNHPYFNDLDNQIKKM
Cyclin-dependent kinase 1/cyclin B1, sequence (P14635 whole entry, further chain): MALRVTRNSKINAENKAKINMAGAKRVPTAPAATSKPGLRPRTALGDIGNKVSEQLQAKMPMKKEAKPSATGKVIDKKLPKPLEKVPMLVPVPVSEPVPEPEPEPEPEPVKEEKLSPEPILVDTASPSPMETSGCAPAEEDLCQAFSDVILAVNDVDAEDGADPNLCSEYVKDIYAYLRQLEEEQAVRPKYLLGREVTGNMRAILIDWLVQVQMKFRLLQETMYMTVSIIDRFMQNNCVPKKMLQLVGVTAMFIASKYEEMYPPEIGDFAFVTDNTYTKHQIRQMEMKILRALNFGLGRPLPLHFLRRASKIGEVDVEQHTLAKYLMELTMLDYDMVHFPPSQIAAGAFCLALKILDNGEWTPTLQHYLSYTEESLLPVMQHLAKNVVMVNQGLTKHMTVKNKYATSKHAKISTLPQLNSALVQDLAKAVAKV
The nature of experiment [35]: Cell cycle arrest in BrdU pulse labeled human G361 cells assessed as accumulation at sub G1 phase at 40 uM after 24 hrs by propidium iodide staining based flow cytometry (reference value: 0.8%). It counts as functional. The settings on record: G-361.
Experiment [36] relates to HeLa. The experiment can be described thus: Cytotoxicity against human HeLa cells assessed as cell viability after 72 hrs by fluorescence microplate reader method. It counts as functional, cell-based. Summed up:
as §3

Experiment [37] deals with MCF7. The experiment can be described thus: Cytotoxicity against human MCF7 cells assessed as cell viability after 72 hrs by fluorescence microplate reader method. It counts as functional, cell-based. Particulars: MCF7, 72 h. Summed up:
as §3

The nature of experiment [38]: Inhibition of CDK4/Cyclin D (unknown origin) expressed in baculovirus infected insect Sf9 cells using human pRB as substrate in presence of [gamma-32P]ATP.

`c1cnc2[nH]c(-c3cnnn3CCCc3c[nH]c4ncccc34)cc2c1`: the IC50 was 10.7 µM in experiment [1]; 9 µM in experiment [10]; above 50 µM in experiment [11]; 31 µM in experiment [12]; 31.5 µM in [20]; above 50 µM in experiment [21]. For the same compound, the IC50 is 9 µM in [23]; 2 µM in [26] (read-out: IC50); 2 µM in [26] (read-out: pIC50 (converted)); 39.9 µM in experiment [33]; 11.5 µM in experiment [34]; above 50 µM in experiment [36]. Moreover, the IC50 in [37] was above 25 µM. Moreover, the result in experiment [2], in experiment [7], in [9], in experiment [13], in [15] and in experiment [18] was Active. In addition, the outcome in [24], in experiment [25], in [30], in experiment [31] and in experiment [32] was Active. Also, the Activity in [3] is 2.4%; in experiment [5] it was 22.1%; in experiment [8] it was 34.7%; in [16] it was “Dose-dependent effect”; in experiment [28], “Dose-dependent effect”; in [35], 10%. The viability at 50 µM in experiment [4] was 32.4%; in experiment [14] it was 57.4%; in [19], 55.4%. Also, the inhibition entry in experiment [6], in experiment [17], in experiment [22] and in experiment [29] was “Active” in each case. In [27], the “fold change (FC)” value is 13.8.
With `O=C1c2ccccc2-[n+]2ccc3c([nH]c4ccccc43)c21` [FASCAPLYSIN CHLORIDE], the IC50 in experiment [38] came to 0.35 µM.
